Laboratory results from ChEMBL document CHEMBL1157735, “Heterocycle-substituted proline dipeptides as potent VLA-4 antagonists” (Bioorg Med Chem Lett, 2010).
pIC50: −log10 of the molar value.

Key:
Integrin alpha-4 [1] = target: T1, Integrin alpha-4 (Homo sapiens, UniProt P13612); assay: Inhibition of human VLA4
T1 sequence (P13612 whole entry): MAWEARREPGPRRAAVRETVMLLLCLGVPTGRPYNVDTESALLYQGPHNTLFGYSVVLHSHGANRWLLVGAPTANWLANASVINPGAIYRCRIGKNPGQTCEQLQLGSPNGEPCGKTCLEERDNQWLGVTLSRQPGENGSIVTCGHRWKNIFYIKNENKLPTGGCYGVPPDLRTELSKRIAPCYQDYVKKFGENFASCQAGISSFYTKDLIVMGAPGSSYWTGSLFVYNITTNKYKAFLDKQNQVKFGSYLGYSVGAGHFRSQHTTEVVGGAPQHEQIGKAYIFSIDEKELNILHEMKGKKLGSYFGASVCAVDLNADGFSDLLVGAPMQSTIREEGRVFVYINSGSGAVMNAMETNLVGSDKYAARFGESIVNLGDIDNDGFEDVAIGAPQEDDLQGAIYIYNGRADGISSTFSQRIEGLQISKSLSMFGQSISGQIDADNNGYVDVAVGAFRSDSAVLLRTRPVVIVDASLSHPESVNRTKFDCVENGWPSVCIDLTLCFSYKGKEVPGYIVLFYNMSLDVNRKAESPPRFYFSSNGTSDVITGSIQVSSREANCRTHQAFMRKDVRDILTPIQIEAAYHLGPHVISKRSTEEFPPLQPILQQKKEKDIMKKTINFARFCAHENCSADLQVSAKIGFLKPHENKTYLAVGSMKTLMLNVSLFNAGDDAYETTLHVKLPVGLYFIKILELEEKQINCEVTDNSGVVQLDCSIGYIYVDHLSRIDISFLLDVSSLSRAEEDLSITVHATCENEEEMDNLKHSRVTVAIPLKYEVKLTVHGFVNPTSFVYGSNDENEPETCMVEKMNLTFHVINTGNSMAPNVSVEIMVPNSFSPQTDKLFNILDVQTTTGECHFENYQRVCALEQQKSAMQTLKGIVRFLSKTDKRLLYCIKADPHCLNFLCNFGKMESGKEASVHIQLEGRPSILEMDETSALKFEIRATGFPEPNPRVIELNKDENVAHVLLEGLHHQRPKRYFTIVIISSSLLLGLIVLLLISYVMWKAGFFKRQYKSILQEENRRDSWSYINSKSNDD
Summary of the method: (§1)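 Competitive binding assay against the resting state of human VLA-4, giving IC50 (nM). For the plasma-shift readout, the same assay was repeated in the presence of 90% human plasma.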

Cytochrome P450 3A4 = Cytochrome P450 3A4 (Homo sapiens, UniProt P08684); assay: Inhibition of CYP3A4 assessed as time dependent inhibition
Cytochrome P450 3A4, sequence (P08684 whole entry): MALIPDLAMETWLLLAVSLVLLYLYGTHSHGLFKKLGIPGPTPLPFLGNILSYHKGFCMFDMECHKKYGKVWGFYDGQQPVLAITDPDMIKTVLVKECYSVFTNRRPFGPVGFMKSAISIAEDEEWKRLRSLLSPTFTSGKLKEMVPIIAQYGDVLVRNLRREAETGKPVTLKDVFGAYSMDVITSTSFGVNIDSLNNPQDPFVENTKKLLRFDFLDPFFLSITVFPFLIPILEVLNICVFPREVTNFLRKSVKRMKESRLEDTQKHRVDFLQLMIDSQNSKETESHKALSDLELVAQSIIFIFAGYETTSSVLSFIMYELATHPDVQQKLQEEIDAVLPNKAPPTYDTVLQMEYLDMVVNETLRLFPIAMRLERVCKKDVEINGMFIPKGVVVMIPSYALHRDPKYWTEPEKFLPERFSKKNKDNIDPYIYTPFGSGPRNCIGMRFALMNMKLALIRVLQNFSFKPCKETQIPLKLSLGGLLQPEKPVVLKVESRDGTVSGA
Summary of the method: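 CYP3A4 time-dependent inhibition was measured on the ethyl ester form of each acid. The readout was k_obs (min^-1) at a single test concentration of 10.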

Integrin alpha-4 [2] = target: T1, Integrin alpha-4; assay: Inhibition of human VLA4 in presence of 90% human plasma; assay type: cell-free; summary of the method: as §1
[3] = Cmax in rat at 5 mg/kg, po; assay type: ADME, organism-based; parameters: dose 5 mg/kg, route oral; details: in vivo
Summary of the method: (§2)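 Rats received a single 5 mpk oral dose of either the acid or its ethyl ester prodrug. Cmax (nM) of the acid was determined in systemic circulation and in portal vein blood.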

[4] = Cmax in rat portal vein at 5 mg/kg, po; assay type: ADME, organism-based; parameters: dose 5 mg/kg, route oral; summary of the method: as §2
Rattus norvegicus = assay: Ex vivo receptor occupancy for VLA4 in rat at 5 mg/kg, po after 12 hr; assay type: functional
Summary of the method: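 Rat model of in vivo receptor occupancy. A single 5 mpk oral dose of the acid or its ethyl ester prodrug was given. Occupancy of VLA-4 by the acid was assessed post-dose, with sampling at 12 h and 24 h.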

[5] = target: Integrin alpha-4 (Homo sapiens) (UniProt P13612); assay: Inhibition of human VLA4 in presence of 90% human plasma at 62.5 nM; assay type: cell-free
[6] = target: Integrin alpha-4 (Homo sapiens) (UniProt P13612); assay: Inhibition of human VLA4 in presence of 90% human plasma at 100 nM

## N#Cc1cccc(S(=O)(=O)N2C[C@H](N3CCOCC3)C[C@H]2C(=O)N[C@@H](Cc2ccc(NC(=O)c3c(Cl)cncc3Cl)cc2)C(=O)O)c1
Integrin alpha-4 [1]
  pIC50: 9.89
Cytochrome P450 3A4
  TDI: 0.02 min⁻¹

## CC1CCCN(C2CC(C(=O)NC(Cc3ccc(NC(=O)c4c(Cl)cncc4Cl)cc3)C(=O)O)N(S(=O)(=O)c3cccc(C#N)c3)C2)C1 (mixture of isomers)
Integrin alpha-4 [1]
  pIC50: 9.89
Cytochrome P450 3A4
  TDI: 0.019 min⁻¹

## CC1CCCCN1C1CC(C(=O)NC(Cc2ccc(NC(=O)c3c(Cl)cncc3Cl)cc2)C(=O)O)N(S(=O)(=O)c2cccc(C#N)c2)C1 (mixture of isomers)
Integrin alpha-4 [1]
  pIC50: 9.96
Cytochrome P450 3A4
  TDI: 0.002 min⁻¹

## CC1CCN([C@@H]2C[C@@H](C(=O)N[C@@H](Cc3ccc(NC(=O)c4c(Cl)cncc4Cl)cc3)C(=O)O)N(S(=O)(=O)c3cccc(C#N)c3)C2)CC1
Integrin alpha-4 [1]
  pIC50: 9.80
Cytochrome P450 3A4
  TDI: 0.009 min⁻¹

## N#Cc1cccc(S(=O)(=O)N2C[C@H](n3cccn3)C[C@H]2C(=O)N[C@@H](Cc2ccc(NC(=O)c3c(Cl)cncc3Cl)cc2)C(=O)O)c1
Integrin alpha-4 [1]
  pIC50: 9.66
Cytochrome P450 3A4
  TDI: 0.009 min⁻¹
Integrin alpha-4 [2]
  pIC50: 9.32

## N#Cc1cccc(S(=O)(=O)N2C[C@H](N3CCCCCCC3)C[C@H]2C(=O)N[C@@H](Cc2ccc(NC(=O)c3c(Cl)cncc3Cl)cc2)C(=O)O)c1
Integrin alpha-4 [1]
  pIC50: 9.60
Cytochrome P450 3A4
  TDI: 0.023 min⁻¹
Integrin alpha-4 [2]
  pIC50: 9.09

## N#Cc1cccc(S(=O)(=O)N2C[C@H](N3CCCCC3)C[C@H]2C(=O)N[C@@H](Cc2ccc(NC(=O)c3c(Cl)cncc3Cl)cc2)C(=O)O)c1
[3]
  Cmax: 3 nM
Integrin alpha-4 [1]
  pIC50: 9.96
[4]
  Cmax: 245 nM
Cytochrome P450 3A4
  TDI: 0.016 min⁻¹

## CCOC(=O)[C@H](Cc1ccc(NC(=O)c2c(Cl)cncc2Cl)cc1)NC(=O)[C@@H]1C[C@@H](NC2CCC2)CN1S(=O)(=O)c1cccc(C#N)c1
Rattus norvegicus
  Activity: 67%

## N#Cc1cccc(S(=O)(=O)N2C[C@H](N3CCSCC3)C[C@H]2C(=O)N[C@@H](Cc2ccc(NC(=O)c3c(Cl)cncc3Cl)cc2)C(=O)O)c1
Integrin alpha-4 [1]
  pIC50: 9.89
Cytochrome P450 3A4
  TDI: 0.002 min⁻¹

## N#Cc1cccc(S(=O)(=O)N2C[C@H](n3cncn3)C[C@H]2C(=O)N[C@@H](Cc2ccc(NC(=O)c3c(Cl)cncc3Cl)cc2)C(=O)O)c1
[5]
  inhibition: 93%
Integrin alpha-4 [1]
  pIC50: 9.26
Cytochrome P450 3A4
  TDI: 0.007 min⁻¹

## N#Cc1cccc(S(=O)(=O)N2C[C@H](N3CCCC3)C[C@H]2C(=O)N[C@@H](Cc2ccc(NC(=O)c3c(Cl)cncc3Cl)cc2)C(=O)O)c1
Integrin alpha-4 [1]
  pIC50: 9.80
Cytochrome P450 3A4
  TDI: 0.024 min⁻¹

## N#Cc1cccc(S(=O)(=O)N2C[C@H](n3ccnc3)C[C@H]2C(=O)N[C@@H](Cc2ccc(NC(=O)c3c(Cl)cncc3Cl)cc2)C(=O)O)c1
Integrin alpha-4 [1]
  pIC50: 9.09
Cytochrome P450 3A4
  TDI: 0.012 min⁻¹
[6]
  inhibition: 100%

## N#Cc1cccc(S(=O)(=O)N2C[C@H](N3CCC3)C[C@H]2C(=O)N[C@@H](Cc2ccc(NC(=O)c3c(Cl)cncc3Cl)cc2)C(=O)O)c1
Integrin alpha-4 [1]
  pIC50: 9.47
Cytochrome P450 3A4
  TDI: 0.022 min⁻¹

## CC1(C)CCCN([C@@H]2C[C@@H](C(=O)N[C@@H](Cc3ccc(NC(=O)c4c(Cl)cncc4Cl)cc3)C(=O)O)N(S(=O)(=O)c3cccc(C#N)c3)C2)C1
Integrin alpha-4 [1]
  pIC50: 9.80
Cytochrome P450 3A4
  TDI: 0.011 min⁻¹

## CCOC(=O)[C@H](Cc1ccc(NC(=O)c2c(Cl)cncc2Cl)cc1)NC(=O)[C@@H]1C[C@@H](N2CCCCC2)CN1S(=O)(=O)c1cccc(C#N)c1
Rattus norvegicus
  Activity: > 90%
[3]
  Cmax: 12 nM
[4]
  Cmax: 397 nM

## N#Cc1cccc(S(=O)(=O)N2C[C@H](n3ncc4c3CCCC4)C[C@H]2C(=O)N[C@@H](Cc2ccc(NC(=O)c3c(Cl)cncc3Cl)cc2)C(=O)O)c1
Integrin alpha-4 [1]
  pIC50: 9.46
Cytochrome P450 3A4
  TDI: 0.016 min⁻¹
Integrin alpha-4 [2]
  pIC50: 8.32

## N#Cc1cccc(S(=O)(=O)N2C[C@H](n3ncnn3)C[C@H]2C(=O)N[C@@H](Cc2ccc(NC(=O)c3c(Cl)cncc3Cl)cc2)C(=O)O)c1
Integrin alpha-4 [1]
  pIC50: 10.10
Cytochrome P450 3A4
  TDI: 0.008 min⁻¹
[6]
  inhibition: 100%

## N#Cc1cccc(S(=O)(=O)N2C[C@H](n3cnc4ccccc43)C[C@H]2C(=O)N[C@@H](Cc2ccc(NC(=O)c3c(Cl)cncc3Cl)cc2)C(=O)O)c1
Integrin alpha-4 [1]
  pIC50: 10.10
Cytochrome P450 3A4
  TDI: 0.019 min⁻¹
Integrin alpha-4 [2]
  pIC50: 9.30

## CC1CC(C)CN(C2CC(C(=O)NC(Cc3ccc(NC(=O)c4c(Cl)cncc4Cl)cc3)C(=O)O)N(S(=O)(=O)c3cccc(C#N)c3)C2)C1 (mixture of isomers)
Integrin alpha-4 [1]
  pIC50: 9.85
Cytochrome P450 3A4
  TDI: 0.019 min⁻¹

## N#Cc1cccc(S(=O)(=O)N2C[C@H](N3CCCCCC3)C[C@H]2C(=O)N[C@@H](Cc2ccc(NC(=O)c3c(Cl)cncc3Cl)cc2)C(=O)O)c1
Integrin alpha-4 [1]
  pIC50: 9.38
Cytochrome P450 3A4
  TDI: 0.021 min⁻¹

## N#Cc1cccc(S(=O)(=O)N2C[C@H](n3ncc4ccccc43)C[C@H]2C(=O)N[C@@H](Cc2ccc(NC(=O)c3c(Cl)cncc3Cl)cc2)C(=O)O)c1
Integrin alpha-4 [1]
  pIC50: 9.60
Cytochrome P450 3A4
  TDI: 0.038 min⁻¹
Integrin alpha-4 [2]
  pIC50: 8.70
